From ChEMBL document CHEMBL4673212, “Investigation of synergistic antimicrobial effects of the drug combinations of meropenem and 1,2-benzisoselenazol-3(2H)-one derivatives on carbapenem-resistant Enterobacteriaceae producing NDM-1” (Eur J Med Chem, 2018) come the findings set out here.

The test system of series [1] is Morganella morganii. In words: Synergistic antibacterial activity against carbapenem-resistant Morganella morganii isolate 23 assessed as fractional inhibitory concentration index in presence of meropenem by CLSI protocol based assay. The format is functional. Summed up:
(§1)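 FIC index from MICs of compound alone, meropenem alone, and the 1:1 (mass) compound–meropenem combination, read by eye after overnight incubation in a CLSI-based assay. FIC index = MICcombo/MICcpd + MICcombo/MICMem. FIC index ≤0.5 counted as synergy. At least triplicate assays. Clinical NDM-1 isolates for 17-39; E. coli TG1 carrying the IncX3 blaNDM-1 plasmid for 15.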

The next series deals with Citrobacter freundii. In words: Synergistic antibacterial activity against carbapenem-resistant Citrobacter freundii isolate 43 assessed as fractional inhibitory concentration index in presence of meropenem by CLSI protocol based assay. The format is functional. The gist of the method: as §1
A further series relates to Klebsiella oxytoca. In words: Synergistic antibacterial activity against carbapenem-resistant Klebsiella oxytoca isolate 03 harboring SHV-12 assessed as fractional inhibitory concentration index in presence of meropenem by CLSI protocol based assay. Type of series: functional. Summed up:
as §1

Series [2] has as its system Enterobacter cloacae. In words: Growth inhibition of carbapenem-resistant Enterobacter cloacae isolate 09 harboring CTX-M-3, CTX-M-14, TEM-1 and SHV-12 by CLSI protocol based assay. The format is functional.
The subject of series [3] is Escherichia coli. In words: Growth inhibition of carbapenem-resistant Escherichia coli isolate 45 by CLSI protocol based assay. Type of series: functional.
The subject of series [4] is Escherichia coli. In words: Growth inhibition of carbapenem-resistant Escherichia coli isolate 34 harboring CTX-M-15, TEM-1 and SHV-12 by CLSI protocol based assay. Type of series: functional.
In series [5] the test system is Morganella morganii. In words: Potentiation of meropenem-induced antibacterial activity against carbapenem-resistant Morganella morganii isolate 26 assessed as meropenem MIC by CLSI protocol based assay (reference value: 64 ug/ml). The format is functional.
For series [6], the system named is Enterobacter cloacae. In words: Potentiation of meropenem-induced antibacterial activity against carbapenem-resistant Enterobacter cloacae isolate 27 harboring CTX-M-3, CTX-M-14, TEM-1 and SHV-12 assessed as meropenem MIC by CLSI protocol based assay (reference value: 32 ug/ml). Type of series: functional.
The test system of a further series is Klebsiella pneumoniae. In words: Potentiation of meropenem-induced antibacterial activity against carbapenem-resistant Klebsiella pneumoniae isolate 14 harboring CTX-M-14, KPC-2 and SHV-12 assessed as meropenem MIC by CLSI protocol based assay (Rvb >= 128 ug/ml). Type of series: functional.
The subject of series [7] is HeLa. In words: Cytotoxicity against human HeLa cells assessed as effect on morphological changes at 0.13 to 2 mg/ml by microscopic analysis. The format is cell-based. Particulars: dose 0.13-2 mg/ml. The gist of the method: (§2)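 HeLa and L929 cells were examined by microscopy for morphological change after incubation with compound at the MTT-assay concentrations.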

Series [8] deals with L929. In words: Cytotoxicity against mouse L929 cells assessed as effect on morphological changes at 0.13 to 2 mg/ml by microscopic analysis. Type of series: cell-based. To be noted: dose 0.13-2 mg/ml. Summed up: as §2
For series [9], the system named is L929. In words: Cytotoxicity against mouse L929 cells assessed as increase in cell viability at 2 mg/ml measured after 48 hrs by MTT assay. Particulars: l929, 48 h. The format is cell-based. Summed up:
(§3)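 MTT assay. HeLa or L929 cells were seeded at 1×10^4/well in DMEM with 10% FBS and grown 12 h at 37 °C. They were exposed to 0.13–2 mg/mL compound (DMSO stock) for 48 h, then given 0.5 mg/mL MTT for 3 h at 37 °C. Formazan was dissolved in DMSO and read at 490 nm. Survival % was blank-corrected against the 0.5% DMSO medium control.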

Series [10] has as its system HeLa. In words: Cytotoxicity against human HeLa cells assessed as increase in cell viability at 0.13 to 2 mg/ml measured after 48 hrs by MTT assay relative to control. The format is cell-based. To be noted: dose 0.13-2 mg/ml. The gist of the method: as §3
Series [11] concerns HeLa. In words: Cytotoxicity against human HeLa cells assessed as increase in cell viability at 2 mg/ml measured after 48 hrs by MTT assay. The format is cell-based. The gist of the method: as §3
The target of series [12] is Metallo-beta-lactamase type 2 (Klebsiella pneumoniae) (UniProt C7C422). In words: Inhibition of wild type N-terminal His6-tagged Klebsiella pneumoniae NDM-1 expressed in Escherichia coli BL21 assessed as loss of zinc ion at enzyme active site leading to formation of compound-intact protein complex after 20 mins by ESI-MS analysis. The gist of the method:
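Native mass analysis: 20 µM purified NDM-1 plus equimolar compound in 20 mM ammonium acetate, 20 min, then infused into nano-ESI source (spray ~20 min at 150 V). Adduct formation and zinc content were read from protein mass.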

Series [13] shares this target. In words: Binding affinity to denatured N-terminal His6-tagged Klebsiella pneumoniae NDM-1 expressed in Escherichia coli BL21 assessed as formation of compound-intact protein complex by measuring molecular weight measured after 20 mins by ESI-MS analysis. Summed up: (§4)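 NDM-1 (20 µM) incubated 20 min with equimolar compound in 20 mM ammonium acetate. Native sample infused by nano-ESI with spray held ~20 min at 150 V. For the denatured sample, an equal volume of acetonitrile with 0.5% formic acid was added before syringe-pump loading at 5 µL/min. Complex formation was read from mass.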

Series [14] has the same target. In words: Binding affinity to wild type N-terminal His6-tagged Klebsiella pneumoniae NDM-1 expressed in Escherichia coli BL21 assessed as formation of compound-intact protein complex by measuring molecular weight measured after 20 mins by ESI-MS analysis. Summed up: as §4
Series [15] has the same target. In words: Inhibition of wild type N-terminal His6-tagged Klebsiella pneumoniae NDM-1 expressed in Escherichia coli BL21 assessed as ratio of Kinact/Ki using nitrocefin as substrate measured after 30 mins. Summed up: (§5)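 1 nM purified His6-NDM-1 was mixed with varying compound concentrations in 50 mM phosphate buffer ± 50 µM ZnSO4 with BSA. Nitrocefin was added at 7× Km and velocity read at 482 nm, in triplicate. ln(% residual activity) versus incubation time gave kobs, which was fitted hyperbolically against concentration for KI and kinact.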

Series [16] has the same target. In words: Inhibition of wild type N-terminal His6-tagged Klebsiella pneumoniae NDM-1 expressed in Escherichia coli BL21 assessed as inactivation constant using nitrocefin as substrate measured after 30 mins. The gist of the method:
as §5

In series [17] the target is T1, Metallo-beta-lactamase type 2 (Klebsiella pneumoniae, UniProt C7C422). In words: Inhibition of wild type N-terminal His6-tagged Klebsiella pneumoniae NDM-1 expressed in Escherichia coli BL21 assessed as inhibition constant using nitrocefin as substrate measured after 30 mins. The gist of the method: as §5
T1 sequence (C7C422 whole entry, the tested form may be a part): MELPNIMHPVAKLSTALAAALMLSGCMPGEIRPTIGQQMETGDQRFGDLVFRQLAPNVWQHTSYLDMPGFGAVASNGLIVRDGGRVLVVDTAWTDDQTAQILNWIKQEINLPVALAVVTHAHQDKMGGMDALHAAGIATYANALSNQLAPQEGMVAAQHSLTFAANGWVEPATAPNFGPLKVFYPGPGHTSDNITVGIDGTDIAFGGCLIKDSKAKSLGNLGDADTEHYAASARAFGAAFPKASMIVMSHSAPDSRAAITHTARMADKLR
The target in series [18] is Metallo-beta-lactamase type 2 (Klebsiella pneumoniae) (UniProt C7C422). In words: Time dependent inhibition of wild type N-terminal His6-tagged Klebsiella pneumoniae NDM-1 expressed in Escherichia coli BL21 assessed as residual activity using nitrocefin as substrate. The gist of the method: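 Purified NDM-1 (residues G36–R270, N-terminal His6, expressed in E. coli BL21), 1 nM, mixed with varying inhibitor concentrations in 50 mM phosphate buffer with or without 50 µM ZnSO4, plus BSA. Nitrocefin at 7×Km was the substrate, read at 482 nm. Residual activity was followed against preincubation time, fitted as pseudo-first-order to give KI and kinact. Triplicate assays.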
Sequence of Metallo-beta-lactamase type 2 (Klebsiella pneumoniae) (C7C422 whole entry, the tested form may be a part): as above

For series [19] the target is unchanged. In words: (§6) Inhibition of wild type N-terminal His6-tagged Klebsiella pneumoniae NDM-1 expressed in Escherichia coli BL21 using nitrocefin as substrate measured after 30 mins. The gist of the method:
as §5

Series [20] addresses T1, Metallo-beta-lactamase type 2. Described as §6. The gist of the method:
as §5

Series [21] has as its system Enterobacter cloacae. In words: Potentiation of meropenem-induced antibacterial activity against NDM-1 producing Enterobacter cloacae isolate 10 infected in Galleria mellonella assessed as increase in larvae survival at 10 mg/kg pretreated for 1hr with compound followed by bacterial infection and measured after 48 hrs (reference value: 20 %). The format is functional. To be noted: time 49 hrs.

Structures are written as SMILES. pIC50, pKi: −log10 of the molar value. The source made the active and inactive calls. No cut-off for these calls is given here.

For `O=c1c2ccccc2[se]n1-c1ccccc1` [EBSELEN], the “fractional inhibitory concentration index (FICI)” value with Morganella morganii [1] was 1.5; in the series on Citrobacter freundii it was 0.5; in the series with Klebsiella oxytoca it was 0.5. In addition, the MIC (in general, the lowest concentration that inhibits growth of the organism) is at least 128 µg/mL against Enterobacter cloacae [2]; at least 128 µg/mL in the series with Escherichia coli [3]; at least 128 µg/mL with Escherichia coli [4]; 64 µg/mL in the series with Morganella morganii [5]; 64 µg/mL in the series on Enterobacter cloacae [6]; at least 128 µg/mL with Klebsiella pneumoniae.
In the case of `CC(C)(C)OC(=O)NCCn1[se]c2ccccc2c1=O`, the Activity result in the series on HeLa [7] is “Non-Toxic”; with L929 [8], “Non-Toxic”; in the series with L929 [9] it was “Non-Toxic”; with HeLa [10], 70%; in the series on HeLa [11], “Non-Toxic”; in [13], 26200 Da. Also, the figures for the Activity (in series [14]; in series [18]; in the series on Enterobacter cloacae [21]) were 26300 Da, 11% and 60%, respectively. Moreover, the inhibition result in series [12] was “Active”. Besides, the Ratio in [15] is 0.067 mM⁻¹ s⁻¹. Moreover, the Kinact in series [16] stood at 0.068 min⁻¹. Besides, the negative-log Ki (pKi) (in general, the Ki on a negative log10 scale, so that one unit is a factor of ten) in series [17] was 4.77. Also, the inhibition result in [19] was “Dose-dependent effect”. Further, the negative-log IC50 (pIC50) (usually the negative decadic logarithm of the IC50, by convention in mol/L) in series [20] is 4.89. The “fractional inhibitory concentration index (FICI)” value is 0.19 in the series with Morganella morganii [1], 0.25 with Citrobacter freundii and 0.13 in the series with Klebsiella oxytoca. Besides, the MIC is at least 128 µg/mL with Enterobacter cloacae [2]; at least 128 µg/mL in the series on Escherichia coli [3]; at least 128 µg/mL against Escherichia coli [4]; 2 µg/mL in the series with Morganella morganii [5]; 4 µg/mL in the series with Enterobacter cloacae [6]; 8 µg/mL in the series with Klebsiella pneumoniae.
